{
  "source": "paper PMC3004996",
  "about": "(Bioconjugate chemistry, 2010)",
  "key": {"[1]": {"conditions": "1 hr after injection into mice; cited from earlier work"}, "[2]": {"conditions": "incubation in serum for 24 h; cited from earlier work"}, "U87MG tumor xenografts": {"tested_on": "U87MG tumor xenografts", "conditions": "cited from earlier work"}, "αvβ3 integrin": {"target": "αvβ3 integrin (Homo sapiens, UniProt P05106+P06756)", "sequence (P06756 31-889 limits assumed)": "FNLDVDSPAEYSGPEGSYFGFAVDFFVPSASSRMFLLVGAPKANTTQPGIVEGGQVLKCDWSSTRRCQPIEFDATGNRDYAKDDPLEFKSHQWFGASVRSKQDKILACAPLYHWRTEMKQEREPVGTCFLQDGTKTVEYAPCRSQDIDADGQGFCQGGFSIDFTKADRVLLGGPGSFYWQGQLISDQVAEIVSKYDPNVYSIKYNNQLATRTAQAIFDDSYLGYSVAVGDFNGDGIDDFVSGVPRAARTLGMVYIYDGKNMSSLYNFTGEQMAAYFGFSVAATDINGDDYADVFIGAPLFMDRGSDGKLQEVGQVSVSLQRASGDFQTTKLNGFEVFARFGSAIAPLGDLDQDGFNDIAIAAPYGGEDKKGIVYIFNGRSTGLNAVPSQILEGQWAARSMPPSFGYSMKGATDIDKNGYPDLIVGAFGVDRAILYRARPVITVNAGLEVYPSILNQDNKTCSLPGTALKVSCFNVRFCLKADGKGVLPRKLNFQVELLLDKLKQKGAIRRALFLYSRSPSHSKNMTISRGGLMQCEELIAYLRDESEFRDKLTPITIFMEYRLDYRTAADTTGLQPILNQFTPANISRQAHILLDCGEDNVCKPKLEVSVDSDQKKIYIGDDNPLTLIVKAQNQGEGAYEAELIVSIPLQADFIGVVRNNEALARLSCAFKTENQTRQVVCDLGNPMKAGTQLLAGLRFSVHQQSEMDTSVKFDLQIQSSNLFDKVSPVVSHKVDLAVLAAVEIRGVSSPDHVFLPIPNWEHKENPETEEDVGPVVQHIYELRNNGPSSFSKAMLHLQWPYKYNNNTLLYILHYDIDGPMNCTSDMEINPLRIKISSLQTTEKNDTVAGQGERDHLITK", "sequence (P06756 891-1048 partner limits assumed)": "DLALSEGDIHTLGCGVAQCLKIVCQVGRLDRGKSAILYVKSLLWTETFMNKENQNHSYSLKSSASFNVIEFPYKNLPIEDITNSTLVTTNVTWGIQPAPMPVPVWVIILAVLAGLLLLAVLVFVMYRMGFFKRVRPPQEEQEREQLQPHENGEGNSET", "sequence (P05106 27-788)": "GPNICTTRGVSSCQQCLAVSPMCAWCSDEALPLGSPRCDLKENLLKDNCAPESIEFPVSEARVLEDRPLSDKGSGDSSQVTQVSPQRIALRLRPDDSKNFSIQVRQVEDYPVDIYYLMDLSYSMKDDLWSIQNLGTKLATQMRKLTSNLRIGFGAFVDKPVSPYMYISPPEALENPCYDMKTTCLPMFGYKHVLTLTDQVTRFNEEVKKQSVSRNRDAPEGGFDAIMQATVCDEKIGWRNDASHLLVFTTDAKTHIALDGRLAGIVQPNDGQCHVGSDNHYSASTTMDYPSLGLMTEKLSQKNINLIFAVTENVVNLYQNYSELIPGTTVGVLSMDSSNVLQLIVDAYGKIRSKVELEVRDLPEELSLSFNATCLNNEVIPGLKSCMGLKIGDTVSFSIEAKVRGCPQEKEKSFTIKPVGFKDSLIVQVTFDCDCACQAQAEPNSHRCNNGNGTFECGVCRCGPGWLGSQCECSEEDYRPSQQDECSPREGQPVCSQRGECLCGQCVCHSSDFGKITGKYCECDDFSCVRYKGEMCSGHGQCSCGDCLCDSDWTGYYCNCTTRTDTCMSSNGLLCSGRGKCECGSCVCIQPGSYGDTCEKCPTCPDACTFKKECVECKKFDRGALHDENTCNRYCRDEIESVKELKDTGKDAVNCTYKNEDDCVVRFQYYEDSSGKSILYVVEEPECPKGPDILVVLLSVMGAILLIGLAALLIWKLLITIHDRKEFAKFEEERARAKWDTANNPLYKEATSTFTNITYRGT", "conditions": "read-out: KD for αvβ3 integrin; cited from earlier work"}, "[3]": {"experiment": "Stability in mouse serum, radio-HPLC", "format": "in vitro ADME", "conditions": "50% mouse serum, 37 °C"}, "MDA-MB-435 cells": {"tested_on": "MDA-MB-435 cells", "experiment": "Cell binding and uptake study", "format": "cell-based, human", "conditions": "5 × 10^5 MDA-MB-435 cells, 37 °C, 30, 60, 120 min", "outline": "(§1)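 Cells were suspended in integrin binding buffer (25 mM Tris pH 7.4, 150 mM NaCl, 2 mM CaCl₂, 1 mM MgCl₂, 1 mM MnCl₂, 0.1% BSA). They were incubated with the ⁶⁴Cu-labeled test peptide at 1.5 μCi/tube, with or without c(RGDyK). Cells were then washed three times with chilled PBS, pelleted and gamma-counted. Uptake is % of added radioactivity, in triplicate. U87MG were maintained in DMEM and MDA-MB-435 in L-15, each with 10% heat-inactivated FBS.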"}, "[4]": {"experiment": "In vivo metabolite analysis", "design": "species or system mouse", "conditions": "radio-HPLC and gamma counting", "outline": "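Female athymic nude mice bearing subcutaneous shoulder U87MG xenografts (~10⁷ cells; tumors 8–10 mm) were anesthetized and given 200–400 μCi of ⁶⁴Cu-labeled test peptide by tail vein, then euthanized. Blood and tumor were suspended in ~500 μL PBS plus 500–1000 μL DMF and homogenized by mortar and pestle. Homogenates were passed through a 0.2 μm filter. Filtrates were run on reversed-phase HPLC, with 30 s fractions gamma-counted (cpm).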"}, "[5]": {"experiment": "In vivo biodistribution, gamma counting of dissected tissue", "conditions": "nude (nu/nu), mouse, iv, 100 uCi, total radioactivity", "outline": "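U87MG xenograft-bearing anesthetized nude mice received ~100 μCi (~0.5 nmol) of 64Cu/Cy5.5 dual-labelled test peptide by tail vein. They were euthanized at 1, 4 and 24 hr. Dissected tissues were weighed and gamma counted, calibrated against a pre-measured tracer aliquot, and normalized to whole body weight and residual tail activity. Values are %ID/g, mean and standard deviation of three mice.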"}, "[6]": {"experiment": "MicroPET imaging of MDA-MB-435 xenografts", "format": "in vivo", "conditions": "female, athymic nude (nu/nu), mouse, tumor (MDA-MB-435 xenograft), iv, total radioactivity", "outline": "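MDA-MB-435 cells were grown in Leibovitz L-15 with 10% FBS, and 5 × 10⁶ cells in PBS were implanted subcutaneously in the shoulder of 4-6-week female nude mice. At 8-10 mm tumor diameter, mice (n ≥ 3) received ~100 μCi (~0.5 nmol) labelled probe by tail vein. Imaging used microPET with 3 or 5 min static scans. ROI counts/g/min were converted to %ID/g assuming 1 g/mL, without attenuation correction. Blocking groups were co-injected with 330 μg unlabelled c(RGDyK).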"}, "U87MG cells": {"tested_on": "U87MG cells", "experiment": "Cell binding and uptake study", "format": "cell-based, human", "conditions": "5 × 10^5 U87MG cells, 1 μg c(RGDyK), 37 °C, 30, 60, 120 min", "outline": "as §1"}, "[7]": {"target": "integrin αvβ3 (Homo sapiens) (UniProt P06756)", "sequence (P06756 31-1048, chain 1 of 2)": "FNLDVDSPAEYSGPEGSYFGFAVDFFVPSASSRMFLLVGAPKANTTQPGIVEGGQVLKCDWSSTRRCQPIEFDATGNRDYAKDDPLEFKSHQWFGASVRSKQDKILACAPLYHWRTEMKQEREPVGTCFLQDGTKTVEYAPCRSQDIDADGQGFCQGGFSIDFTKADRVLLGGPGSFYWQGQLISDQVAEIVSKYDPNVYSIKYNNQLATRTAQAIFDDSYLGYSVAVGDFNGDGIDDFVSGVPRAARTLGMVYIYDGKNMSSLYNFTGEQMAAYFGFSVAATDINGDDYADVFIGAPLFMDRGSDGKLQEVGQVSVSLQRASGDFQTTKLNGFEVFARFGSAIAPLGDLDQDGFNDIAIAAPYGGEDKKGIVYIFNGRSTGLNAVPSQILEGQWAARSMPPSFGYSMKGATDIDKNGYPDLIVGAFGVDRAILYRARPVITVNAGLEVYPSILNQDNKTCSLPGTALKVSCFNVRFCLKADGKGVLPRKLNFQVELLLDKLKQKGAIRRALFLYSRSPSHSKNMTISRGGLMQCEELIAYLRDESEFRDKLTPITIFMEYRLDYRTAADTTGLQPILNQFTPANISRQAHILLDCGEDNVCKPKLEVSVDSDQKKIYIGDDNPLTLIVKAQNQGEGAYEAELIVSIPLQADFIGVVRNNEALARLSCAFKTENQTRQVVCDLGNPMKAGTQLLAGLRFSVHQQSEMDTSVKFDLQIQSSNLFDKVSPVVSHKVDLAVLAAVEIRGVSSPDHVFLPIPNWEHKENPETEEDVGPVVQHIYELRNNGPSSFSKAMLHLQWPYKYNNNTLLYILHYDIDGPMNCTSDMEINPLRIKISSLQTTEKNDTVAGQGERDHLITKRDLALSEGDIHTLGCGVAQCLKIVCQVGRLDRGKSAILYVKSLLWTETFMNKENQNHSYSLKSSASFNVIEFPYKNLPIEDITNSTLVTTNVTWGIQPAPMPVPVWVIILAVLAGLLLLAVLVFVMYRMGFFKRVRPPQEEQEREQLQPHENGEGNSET", "sequence (P05106 27-788, chain 2 of 2, further chain)": "as the sequence (P05106 27-788) above", "conditions": "cited from earlier work"}},
  "note": "Like-named read-outs stand apart in the source and are kept apart here. Bridge positions count the residues as written; N and C are the ends. Ends that are not written are not given here. Peptide text beside a SMILES is read from it. * marks the point of attachment. DOTA = O=C(O)CN1CCN(CC(=O)O)CCN(CC(=O)*)CCN(CC(=O)O)CC1",
  "data": [
    {"compound": "CC(C)C[C@@H]1NC(=O)[C@@H]2CSSC[C@@H](C(=O)NCC(N)=O)NC(=O)[C@H](Cc3ccccc3)NC(=O)CNC(=O)[C@H](CC(N)=O)NC(=O)[C@@H]3CCCN3C(=O)CNC(=O)[C@@H]3CSSC[C@H](NC(=O)[C@H](CO)NC(=O)[C@H]([C@@H](C)O)NC(=O)[C@@H]4CCCN4C(=O)[C@H](C)NC(=O)[C@H](Cc4c[nH]c5ccccc45)NC(=O)[C@H](CC(=O)O)NC(=O)CNC(=O)[C@H](CCCNC(=N)N)NC(=O)CNC(=O)[C@H](CCC(N)=O)NC(=O)[C@@H]4CCCN4C(=O)[C@@H](NC(=O)CNC(=O)CN4CCN(CC(=O)O)CCN(CC(=O)O)CCN(CC(=O)O)CC4)CSSC[C@H](NC(=O)CNC(=O)[C@H](C)NC1=O)C(=O)N[C@@H](C(C)C)C(=O)N3)C(=O)N[C@@H](CO)C(=O)N[C@@H](CCC(N)=O)C(=O)N[C@@H](CC(=O)O)C(=O)N[C@@H](CO)C(=O)N[C@@H](CC(=O)O)C(=O)N2", "note": "[^64Cu-DOTA-2.5D, metal not drawn] ({DOTA}-GCPQGRGDWAPTSCSQDSDCLAGCVCGPNGFCG-NH2; disulfide 2-24, 14-26, 20-32)", "values": [
      {"measurement": "In vivo metabolic stability in blood, tumor and kidneys", "setting": "[1]", "result": "recovered intact"},
      {"measurement": "Stability in serum", "setting": "[2]", "result": "only minimal fragmentation"},
      {"measurement": "Liver uptake", "setting": "U87MG tumor xenografts; 1 to 4 hr post injection, previously observed", "result": "1-2 %ID/g"},
      {"measurement": "Kidney uptake", "setting": "U87MG tumor xenografts; 1 hr post injection", "result": "8.08 ± 0.67", "unit": "%ID/g"},
      {"measurement": "Kidney uptake", "setting": "U87MG tumor xenografts; 4 hr post injection", "result": "2.69 ± 0.48", "unit": "%ID/g"},
      {"measurement": "Kidney uptake", "setting": "U87MG tumor xenografts; 24 hr post injection", "result": "1.25 ± 0.11", "unit": "%ID/g"}
    ]},
    {"compound": "ECESGPCCRNCKFLKEGTICKRARGDDMDDYCNGKTCDCPRNPHKGPAT (disulfide 2-11, 7-32, 8-37, 20-39 (inferred)) [Echistatin]", "values": [
      {"measurement": "Kd", "setting": "αvβ3 integrin", "result": "~0.4", "unit": "nM"}
    ]},
    {"compound": "CCN1C(=CC=CC=CC2=[N+](CCCCCC(=O)NCCCC[C@H](NC(=O)CN3CCN(CC(=O)O)CCN(CC(=O)O)CCN(CC(=O)O)CC3)C(=O)NCC(=O)NCC(=O)N[C@@H](Cc3ccc(O)cc3)C(=O)NCC(=O)N[C@H]3CSSC[C@@H]4NC(=O)CNC(=O)[C@H](C)NC(=O)[C@H](CC(C)C)NC(=O)[C@@H]5CSSC[C@@H](C(=O)NCC(N)=O)NC(=O)[C@H](Cc6ccccc6)NC(=O)CNC(=O)[C@H](CC(N)=O)NC(=O)[C@@H]6CCCN6C(=O)CNC(=O)[C@H](CSSC[C@H](NC(=O)[C@H](CO)NC(=O)[C@H]([C@@H](C)O)NC(=O)[C@@H]6CCCN6C(=O)[C@H](C)NC(=O)[C@H](Cc6c[nH]c7ccccc67)NC(=O)[C@H](CC(=O)O)NC(=O)CNC(=O)[C@H](CCCNC(=N)N)NC(=O)CNC(=O)[C@H](CCC(N)=O)NC(=O)[C@@H]6CCCN6C3=O)C(=O)N[C@@H](CO)C(=O)N[C@@H](CCC(N)=O)C(=O)N[C@@H](CC(=O)O)C(=O)N[C@@H](CO)C(=O)N[C@@H](CC(=O)O)C(=O)N5)NC(=O)[C@H](C(C)C)NC4=O)c3ccc4c(S(=O)(=O)[O-])cc(S(=O)(=O)O)cc4c3C2(C)C)C(C)(C)c2c1ccc1c(S(=O)(=O)O)cc(S(=O)(=O)O)cc21", "note": "(single isomer, unassigned) [^64Cu-DOTA/Cy5.5-2.5D, ^64Cu-DOTA-Lys(Cy5.5)-Gly-Gly-Tyr-2.5D, metal not drawn]", "values": [
      {"measurement": "Stability in mouse serum", "setting": "[3]; 1 hr", "result": "minimal probe degradation"},
      {"measurement": "Stability in mouse serum", "setting": "[3]; 24 hr", "result": "intact probe was unrecoverable"},
      {"measurement": "Cell binding and uptake with excess c(RGDyK)", "setting": "MDA-MB-435 cells; 1 μg c(RGDyK)", "result": "blocked"},
      {"measurement": "Cell binding and uptake, versus U87MG cells", "setting": "MDA-MB-435 cells; 1.5 μCi/tube, IBB, gamma counter, triplicate", "result": "lower levels of probe uptake"},
      {"measurement": "In vivo metabolic stability in tumor", "setting": "[4]; U87MG tumor 1 hr post injection", "result": "significant breakdown of probe"},
      {"measurement": "In vivo metabolic stability in kidney", "setting": "[4]; kidney 1 hr post injection", "result": "intact probe was not able to be recovered"},
      {"measurement": "In vivo metabolic stability in liver", "setting": "[4]; liver 1 hr post injection", "result": "intact probe was not able to be recovered"},
      {"measurement": "tissue uptake", "setting": "[5]; kidney, Kidney uptake, for 1-4 hr post injection, approximate", "result": "~80", "unit": "%ID/g"},
      {"measurement": "tissue uptake", "setting": "[5]; liver, Liver uptake, at 1-24 hr post injection", "result": "4 to 7", "unit": "%ID/g"},
      {"measurement": "tissue uptake", "setting": "[5]; liver, Liver uptake, at 1 and 4 hr post injection", "result": "4 to 7", "unit": "%ID/g"},
      {"measurement": "tissue uptake at 1 h", "setting": "[6]; 100 uCi", "result": "1.33 ± 0.02", "unit": "%ID/g"},
      {"measurement": "tissue uptake at 24 h", "setting": "[6]; 100 uCi", "result": "1.01 ± 0.1", "unit": "%ID/g"},
      {"measurement": "tissue uptake at 1 h", "setting": "[6]", "result": "0.82 ± 0.05", "unit": "%ID/g"},
      {"measurement": "tissue uptake at 24 h", "setting": "[6]", "result": "0.6 ± 0.09", "unit": "%ID/g"},
      {"measurement": "Cell binding and uptake with excess c(RGDyK)", "setting": "U87MG cells", "result": "blocked"}
    ]},
    {"compound": "echistatin (from UniProt P17347)", "values": [
      {"measurement": "Kd", "setting": "[7]", "result": 0.4, "unit": "nM"}
    ]}
  ]
}
